Source: PubChem BioAssay (Johns Hopkins Ion Channel Center)
An excerpt weighted towards active compounds, which were near 3.5% of everything screened.
RGS4 pot = potentiators or activators of RGS4 | B-score at 10 µM | AID 463111 | actives 0.92% (n = 310,000) | HEK293 M3R/inducible RGS4, carbachol calcium flux Fluo4; active compounds read low;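 active = B-score of the integrated calcium signal more than 4 SD below the library mean, with starting fluorescence not abnormally high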;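 also: negative B-score means reduced calcium response which marks RGS4 activation or potentiation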
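test system = M3R-expressing HEK293 line, RGS4 induced by doxycycline | probe or stimulus = carbachol at ECmax as muscarinic agonist stimulus | timing = dye loading 30 min 37 °C, buffer rest 30 min RT | signal = calcium dye Fluo4 fluorescence | evaluation = B score from integrated fluorescence ratio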
RGS4 inh = inhibitors of human RGS4; P49798; HEK293 M3R/RGS4 inducible, Fluo-4 calcium flux; active compounds read high; triggered by carbachol at its EC20; B-score at 10 µM; actives 0.45% (n = 310,000); AID 463165;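 active = B-score, a plate-corrected calcium signal, over three deviations above library mean, with baseline fluorescence within five deviations of library mean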;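 also: RGS4 expression induced by doxycycline in cells with stable M3 receptor; B-score is computed from the integrated fluorescence ratio over baseline after carbachol; higher B-score means a larger calcium signal and so more RGS4 inhibition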
Target sequence (P49798 whole entry, looked up): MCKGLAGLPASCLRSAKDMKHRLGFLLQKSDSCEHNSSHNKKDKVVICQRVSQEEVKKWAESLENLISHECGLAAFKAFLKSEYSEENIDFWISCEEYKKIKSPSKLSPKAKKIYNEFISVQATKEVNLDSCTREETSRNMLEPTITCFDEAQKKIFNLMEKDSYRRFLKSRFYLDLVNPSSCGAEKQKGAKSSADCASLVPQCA
MrgX1 PAM = allosterically activates human MrgX1 receptor signaling; Q96LB2; MrgX1-HEK293, Fluo-4 calcium flux, FDSS; active compounds read high; B-score at 10 µM; actives 0.63% (n = 310,000);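 active = plate-corrected calcium response at least 3 library SD above typical, normal starting fluorescence, not activating the receptor alone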;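 also: compound read alongside a low EC10 to EC30 dose of BAM8-22 agonist; peak minus trough fluorescence over baseline measured at the second addition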
Target sequence (Q96LB2 whole entry, looked up): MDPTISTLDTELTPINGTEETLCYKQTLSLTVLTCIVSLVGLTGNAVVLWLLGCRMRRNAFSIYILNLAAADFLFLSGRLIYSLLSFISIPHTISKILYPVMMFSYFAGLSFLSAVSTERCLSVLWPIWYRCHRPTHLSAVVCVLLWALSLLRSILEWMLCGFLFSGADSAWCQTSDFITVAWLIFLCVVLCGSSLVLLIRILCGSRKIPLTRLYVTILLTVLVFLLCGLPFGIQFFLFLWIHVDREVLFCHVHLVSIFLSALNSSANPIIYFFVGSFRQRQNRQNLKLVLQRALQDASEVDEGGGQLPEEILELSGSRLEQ
MrgX1 ag = agonists of human MrgX1 receptor; B-score at 10 µM; Q96LB2; actives 0.44% (n = 310,000); MrgX1-HEK293 cells, Fluo-4 calcium fluorescence, agonist mode; active compounds read high;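 active = calcium response B-score plate-corrected fluorescence ratio at least 3 library SD, with starting fluorescence B-score inside 5 SD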
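Test system: HEK293 cells stably expressing human MrgX1 receptor; Input: fifteen thousand cells per well; Dosing: compound delivered in addition one of three; Schedule: overnight seeding, then 1 h dark dye loading; Technique: Fluo-4 NW calcium fluorescence; Measure: B-scored fluorescence response ratio; Controls: positive and negative controls per plate.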
MrgX1 antag = blocks BAM8-22 activation of human MrgX1 receptor | Q96LB2 | MRGX1-HEK293 calcium flux, Fluo-4, BAM8-22 antagonism; active compounds read low | B-score at 10 µM | actives 1.3% (n = 310,000);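 active = calcium-response B-score plate-corrected more than 3 library SD below zero, starting fluorescence within 5 deviations, no agonist response on first addition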;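 also: peak minus trough fluorescence over baseline after final BAM8-22 challenge near maximal dose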
RGS4 inh valid = validation of RGS4 inhibitors; HEK293 M3R/RGS4, carbachol calcium Fluo-4 fluorescence; carbachol added at its EC20; 0 = buffer wells, 100 = carbachol control; calcium response, % at 10 µM; shares compounds with RGS4 inh; AID 492999; actives 65% (n = 1,700);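 active = duplicate-averaged calcium response above the buffer-only control mean plus 5 SD of those controls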;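 also: integrated fluorescence ratio F max minus min over baseline F0; higher response in RGS4-induced cells means RGS4 inhibition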
RGS4 uninduced = checks RGS4 inhibitor effects in non-induced HEK293 M3R cells; shares compounds with RGS4 inh; carbachol calcium Fluo-4; submaximal (EC20) carbachol stimulus; buffer wells 0%, carbachol control wells 100%; activity (percent), % at 10 µM; actives 20% (n = 1,900); AID 493000; call rule not given here;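 also: RGS4 induction absent so cells express M3R without RGS4; higher means more calcium signal and flags a non-specific hit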
RGS4 inh ctr2 = second counter-screen for RGS4 inhibitors: non-induced cells without carbachol. calcium response (agonist-mode artifact), % at 10 µM. actives 22% (n = 1,900). HEK293 M3R/RGS4 non-induced, Fluo-4 calcium, no carbachol; normalised: buffer wells 0%, carbachol wells 100%. shares compounds with RGS4 inh. AID 493001;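 active = duplicate-averaged calcium rise in uninduced cells above buffer wells' mean plus 5 SD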
A number is an active result; n = inactive; x = no result shown.

SMILES	RGS4 pot	RGS4 inh	MrgX1 PAM	MrgX1 ag	MrgX1 antag	RGS4 inh valid	RGS4 uninduced	RGS4 inh ctr2
COc1ccc(CN2C(=O)/C(=C/c3ccncc3)SC2=S)cc1	n	11	n	n	n	25%	n	22%
Nc1ccc(N2C(=O)c3ccccc3C2=O)c(Cl)c1	x	x	n	n	n	x	x	x
COc1ccc(C)cc1NC(=O)C(=O)NCc1ccncc1	n	n	n	n	n	n	n	n
O=C(OCCN1CCOCC1)c1ccc2c(c1)OCCO2	n	n	n	n	n	x	x	x
COc1cc(C(C[N+](=O)[O-])c2c(-c3ccccc3)cc3ccccn23)cc(OC)c1OC (stereo unspecified)	n	n	n	n	n	x	n	n
Cc1ccc2nc(Cl)c(/C=C/C(=O)c3ccco3)cc2c1	n	n	n	n	n	n	50%	n
Cc1cc(=O)oc2cc(NC(=O)C(C)Oc3cccc(Cl)c3)ccc12 (stereo unspecified)	n	n	n	n	n	x	x	x
CCOC(=O)CN(C)C(=O)CCc1nnc(-c2ccc(-c3ccccc3)cc2)o1	n	n	n	n	n	x	x	x
CC1(C)Cc2c(C#N)c(N3CCCC3)nc(-c3ccco3)c2CO1	n	8.53	n	n	n	6.0%	n	13.0%
Cc1noc(NS(=O)(=O)c2ccc(N/C=C\C(=O)c3ccncc3)cc2)c1C	n	n	n	n	n	x	n	n
COc1cc(OC)cc(-c2cc(N)n(S(=O)(=O)c3cccc4nsnc34)n2)c1	n	4.81	n	n	n	8.0%	n	n
CCn1c(C(=O)OC)cc2c1ccn2-c1ccc(F)cc1	n	n	n	n	n	x	n	n
O=C1/C(=C\c2ccccn2)SC(=S)N1c1ccc(S(=O)(=O)Nc2nccs2)cc1	n	5.9	n	n	n	20%	n	n
Nc1c(C(=O)c2ccc(Cl)cc2)sc2c1c(=O)[nH]c(=O)n2-c1ccccc1	n	5.2	n	n	n	38%	n	26%
Cc1ccc(CN2CC(C(=O)N(Cc3nnc(-c4ccccc4Cl)o3)C3CC3)CC2=O)cc1 (stereo unspecified)	n	n	n	n	n	x	x	x
COc1nn(-c2ccccc2)c(=O)c(Cl)c1Cl	n	5	n	n	n	10%	n	n
CCN(CC)Cc1c(O)ccc2c(=O)c(-c3ccc(Cl)cc3)coc12	n	n	n	n	n	x	x	x
CC(C)c1ccc(S(=O)(=O)NCc2ccc3c(c2)OCO3)cc1	n	n	n	n	n	x	x	x
O=[N+]([O-])c1c(NCCCO)cc(Sc2nc3ccccc3s2)c2nonc12	n	4.7	n	n	n	9.5%	n	150%
Cc1nnc(Sc2cc(NCCO)c([N+](=O)[O-])c3nonc23)s1	n	n	x	x	x	n	n	n
Cc1ccc2cc(CN(C(=O)c3ccco3)c3ccccc3C)c(=O)[nH]c2c1	n	n	n	n	n	n	n	n
CCC1CCCCN1CCCn1c(=S)[nH]c2ccccc2c1=O (stereo unspecified)	n	6.9	n	n	n	19%	n	n
COc1cc(/C=C2\C(=O)ON=C2c2ccccc2)cc(OC)c1OC	n	n	n	n	n	x	x	x
COc1ccccc1-c1coc2c(CN3CCCC(C)C3)c(O)ccc2c1=O (stereo unspecified)	n	n	n	n	n	x	x	x
O=C(NCc1cccnc1)/C(=C/c1ccc(Cl)cc1)NC(=O)c1ccccc1	n	n	n	n	n	n	n	n
SMILES	RGS4 pot	RGS4 inh	MrgX1 PAM	MrgX1 ag	MrgX1 antag	RGS4 inh valid	RGS4 uninduced	RGS4 inh ctr2
O=[N+]([O-])c1cc(C(F)(F)F)ccc1NCCc1c[nH]c2ccc(O)cc12	n	12.6	n	n	n	20.0%	n	n
COc1cc2ccccc2nn1	n	n	n	n	n	x	x	x
Cc1nn(Cc2ccccc2)c(C)c1NC(=O)CSc1n[nH]c(C)c1[N+](=O)[O-]	n	n	n	n	n	x	x	x
COc1ccc(S(=O)(=O)N(CC(=O)NCc2cccnc2)c2ccc(C)cc2)cc1OC	n	n	n	n	n	x	x	x
Cc1c(C(=O)Nc2ccc(Cl)cc2)c2ccccn2c1C(=O)c1ccccc1	n	n	n	n	n	x	x	x
COC(=O)C1=C(C)N(c2ccc(OC)cc2)C(C)=C(C(=O)OC)C1c1ccccc1	n	n	n	n	n	x	x	x
OC(CN1CCCCCC1)CN(c1ccccc1)c1ccccc1 (stereo unspecified)	n	n	n	n	n	x	x	x
Cc1ccc(SCC(=O)NCCc2ccc(F)cc2)cc1	n	n	n	n	n	x	x	x
O=C(/C=C/c1cccnc1)c1cccc(O)c1	n	12	n	n	n	37%	n	n
O=C(NC(C(=O)N/N=C/c1c2ccccc2cc2ccccc12)c1n[nH]c(=O)c2ccccc12)c1ccccc1 (stereo unspecified)	n	n	n	n	n	n	n	128%
C=CCc1cc(Cl)ccc1OCCCn1ccnc1	n	n	n	n	n	x	x	x
CC1CC1C(=O)OCC(=O)Nc1cccc([N+](=O)[O-])c1 (stereo unspecified)	n	n	n	n	n	x	x	x
N#C/C(=C\c1ccc(Cl)c([N+](=O)[O-])c1)c1ccccn1	n	9	n	n	n	16%	n	n
CCCCC1=CC2=C(c3ccco3)C(=O)C(C)(OC(=O)c3ccc(OC)cc3)C(=O)C2=CN1CCN1CCOCC1 (stereo unspecified)	n	n	n	n	n	n	n	n
Cc1cc(Nc2ccccc2)nc(NCc2ccccc2)n1	n	n	n	n	n	x	x	x
CCOC(=O)[C@@H]1[C@H]2COc3cc(OC)ccc3[C@H]2N2C(=O)N(c3ccc(C(F)(F)F)cc3)C(=O)[C@@]12C	n	n	n	n	n	x	x	x
O=C(CNC(=O)c1ccc(Br)o1)Nc1cccc(S(=O)(=O)N2CCCC2)c1	n	n	n	n	n	x	x	x
CN1/C(=C\C=C2/SC(=S)N(CC(=O)O)C2=O)C(C)(C)c2ccccc21	n	n	n	n	n	x	x	x
NC(=O)N/N=C/c1c(Sc2nnnn2-c2ccccc2)nc2ccccn2c1=O	n	12	n	n	n	11%	n	n
